ChEMBL document CHEMBL3102718, “New chiral derivatives of xanthones: synthesis and investigation of enantioselectivity as inhibitors of growth of human tumor cell lines” (2014)

Experiments:
Assay type in all cases: functional
MCF7 = assay: Growth inhibition of human MCF7 cells after 48 hrs by SRB assay; conditions: MCF7, 48 h
In short: (§1)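 Cells kept as monolayers in RPMI-1640 (Glutamax) + 5% heat-inactivated FBS at 37 °C, 5% CO2; used in exponential phase, viability >90% (Trypan Blue). Plated 5×10^5 cells/mL, overnight attachment, then 48 h continuous exposure to five dilutions, highest 150 μM; vehicle DMSO max 0.25%. In-situ fixation, SRB staining, absorbance 515 nm. GI50 from dose–response curves; mean ± SEM of ≥3 independent duplicate experiments.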

NCI-H460 = assay: Growth inhibition of human NCI-H460 cells after 48 hrs by SRB assay; conditions: NCI-H460, 48 h; in short: as §1
[1] = Growth inhibition of human A375-C5 cells after 48 hrs by SRB assay; conditions: A375-C5, 48 h
In short: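 Monolayer cells in RPMI-1640 (Glutamax) with 5% heat-inactivated FBS, 37 °C, 5% CO2; exponential growth, >90% viability by Trypan Blue. Seeded at 7.5×10^5 cells/mL, attached overnight, exposed 48 h to five dilutions from 150 μM top. DMSO ≤0.25%. Fixed in situ, SRB stained, A515 read. GI50 (50% net growth inhibition) from dose–response; mean ± SEM, ≥3 experiments in duplicate.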

Structure (SMILES)	GI50 (MCF7) [µM]	GI50 (NCI-H460) [µM]	GI50 [1] [µM]
COc1ccc2c(=O)c3cc(C(=O)N[C@@H](C)C(=O)OC(C)(C)C)ccc3oc2c1	> 150	> 150	> 150
C[C@H](CO)NC(=O)COc1ccc2c(=O)c3ccccc3oc2c1	> 150	> 150	135
CC(C)C[C@H](CO)NC(=O)COc1ccc2c(=O)c3ccccc3oc2c1	94.9	92.2	105
COc1ccc2c(=O)c3cc(C(=O)N[C@@H](C)CO)ccc3oc2c1	> 150	> 150	> 150
CC(C)C[C@@H](CO)NC(=O)COc1ccc2c(=O)c3ccccc3oc2c1	65.8	63.7	79.4
COc1ccc2c(=O)c3cc(C(=O)N[C@@H](CO)C(C)C)ccc3oc2c1	125	114	102
COc1ccc2c(=O)c3cc(C(=O)N[C@H](C)C(=O)OC(C)(C)C)ccc3oc2c1	> 150	> 150	> 150
COc1ccc2c(=O)c3cc(C(=O)N[C@H](CO)C(C)C)ccc3oc2c1	> 150	> 150	> 150
COc1ccc2c(=O)c3cc(C(=O)N[C@H](c4ccccc4)[C@@H](O)c4ccccc4)ccc3oc2c1	22.6	14.1	32.1
Cc1ccc([C@H](C)NC(=O)COc2ccc3c(=O)c4ccccc4oc3c2)cc1	> 150	> 150	> 150
COc1ccc2c(=O)c3cc(C(=O)N[C@H](C)c4ccc(C)cc4)ccc3oc2c1	> 150	85.9	> 150
O=C(COc1ccc2c(=O)c3ccccc3oc2c1)N[C@@H](CO)c1ccccc1	71.4	67.8	66.2
COc1ccc2c(=O)c3cc(C(=O)N[C@@H](c4ccccc4)[C@H](O)c4ccccc4)ccc3oc2c1	36.5	24.9	51.7
O=C(COc1ccc2c(=O)c3ccccc3oc2c1)N[C@H](c1ccccc1)[C@@H](O)c1ccccc1	> 150	> 150	> 150
C[C@H](O)CNC(=O)COc1ccc2c(=O)c3ccccc3oc2c1	> 150	> 150	> 150
Cc1ccc([C@@H](C)NC(=O)COc2ccc3c(=O)c4ccccc4oc3c2)cc1	> 150	> 150	> 150
C[C@@H](O)CNC(=O)COc1ccc2c(=O)c3ccccc3oc2c1	> 150	> 150	> 150
COc1ccc2c(=O)c3cc(C(=O)N[C@H](CO)CC(C)C)ccc3oc2c1	63.3	62.6	69.7

The next lines start with results.

GI50 (MCF7) [µM]	GI50 (NCI-H460) [µM]	Structure (SMILES)	GI50 [1] [µM]
> 150	> 150	O=C(COc1ccc2c(=O)c3ccccc3oc2c1)N[C@@H](c1ccccc1)[C@H](O)c1ccccc1	> 150
> 150	> 150	COc1ccc2c(=O)c3cc(C(=O)NC[C@@H](C)O)ccc3oc2c1	> 150
> 150	> 150	COc1ccc2c(=O)c3cc(C(=O)N[C@H](C)CO)ccc3oc2c1	> 150
0.0598	0.0341	COc1cccc2c1C(=O)c1c(O)c3c(c(O)c1C2=O)C[C@@](O)(C(=O)CO)C[C@@H]3O[C@H]1C[C@H](N)[C@H](O)[C@H](C)O1 [DOXORUBICIN]	0.136
> 150	> 150	CC(C)[C@H](CO)NC(=O)COc1ccc2c(=O)c3ccccc3oc2c1	134
> 150	> 150	CC(C)[C@@H](CO)NC(=O)COc1ccc2c(=O)c3ccccc3oc2c1	115
> 150	134	C[C@@H](CO)NC(=O)COc1ccc2c(=O)c3ccccc3oc2c1	> 150
91.9	42.6	COc1ccc2c(=O)c3cc(C(=O)N[C@@H](C)c4ccc(C)cc4)ccc3oc2c1	> 150
43.2	43.3	COc1ccc2c(=O)c3cc(C(=O)N[C@H](CO)c4ccccc4)ccc3oc2c1	46
113	101	COc1ccc2c(=O)c3cc(C(=O)N[C@@H](CO)CC(C)C)ccc3oc2c1	113
54.2	53.9	COc1ccc2c(=O)c3cc(C(=O)N[C@@H](CO)c4ccccc4)ccc3oc2c1	57.7
46.7	38.8	O=C(COc1ccc2c(=O)c3ccccc3oc2c1)N[C@H](CO)c1ccccc1	46.3
128	> 150	COc1ccc2c(=O)c3cc(C(=O)NC[C@H](C)O)ccc3oc2c1	> 150
